Assay results published in the RNAGym collection of RNA variant scans (doi:10.1002/anie.201605470).

B1: Osa-1-4 twister ribozyme (parent)
chain: CCGCCUAACACUGCCAAUGCCGGUCCCAAGCCCGGAUAAAAGUGGAGGGGGCGG

Variants of: B1
Assay: self-cleavage, relative activity (ratio to wild type); higher = more cleavage; co-transcriptional
Procedure, shortened: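 A DNA template for a 54-nucleotide Oryza sativa twister ribozyme was synthesised with 97 % wild-type base and 1 % of each other base at the 48 positions downstream of the cleavage site. It was transcribed in vitro for 2 h at 37 °C, allowing co-transcriptional self-cleavage, then reverse-transcribed with a template-switching oligonucleotide, PCR-amplified and deep-sequenced. Cleavage status was scored from reads with or without upstream sequence. Relative activity is fraction cleaved normalised to wild type.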

Variant | self-cleavage
G54U U43A | 0.84
G54U U43C | 0.7
G54U U43G | 0.7
